OX1R antag-1: OX1R (HCRTR1) antagonists, primary screen, fluorescence, CHO/OX1R cells, Fluo-8 calcium, orexin A; Orexin/Hypocretin receptor type 1 (Homo sapiens), O43613; Fluo-8 calcium fluorescence; inhibition, % at 5 µM; actives 0.43% (n = 330,000); AID 434989, 2010;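 active = inhibition above its plate's threshold, mean inhibition of all tested compounds on the plate plus 3 SD, cut at about 37% in these data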
TRPML3 agonist: human TRPML3 channel agonists, primary screen, cell-based, HEK293 TRPML3-YFP, Fluo-8 calcium fluorescence, 3 µM | activation, % at 3 µM | actives 0.29% (n = 220,000) | Mucolipin-3 (Homo sapiens), Q8TDD5 | 100% = the carbachol control signal | AID 1448, 2008;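 active = activation above its plate's cutoff, the mean activation of the plate's test wells plus 3 SD, cut at about 12% in these data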
Target sequence (Q8TDD5 whole entry, looked up): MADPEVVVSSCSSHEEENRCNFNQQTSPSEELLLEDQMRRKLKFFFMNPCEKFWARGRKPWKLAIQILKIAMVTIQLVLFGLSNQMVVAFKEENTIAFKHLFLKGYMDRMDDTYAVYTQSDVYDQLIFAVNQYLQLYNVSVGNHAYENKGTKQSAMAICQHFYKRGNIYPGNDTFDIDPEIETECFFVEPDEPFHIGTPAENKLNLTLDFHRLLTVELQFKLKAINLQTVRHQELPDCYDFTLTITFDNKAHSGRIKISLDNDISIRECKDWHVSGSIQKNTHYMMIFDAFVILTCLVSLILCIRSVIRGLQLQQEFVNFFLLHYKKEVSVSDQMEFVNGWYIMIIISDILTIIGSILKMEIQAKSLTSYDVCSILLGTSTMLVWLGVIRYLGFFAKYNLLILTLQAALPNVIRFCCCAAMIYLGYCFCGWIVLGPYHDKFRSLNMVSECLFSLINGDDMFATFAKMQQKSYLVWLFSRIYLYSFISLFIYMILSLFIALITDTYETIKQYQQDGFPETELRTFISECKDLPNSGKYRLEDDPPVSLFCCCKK
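system = HEK293 cells stably carrying human TRPML3-YFP | doses = one concentration, 3 µM nominal, 0.3% DMSO | timing = dye loading 1 h 37 °C then 30 min ambient, 125 s read | detection = Fluo-8 calcium dye fluorescence, ex 470-495, em 515-575 nm | benchmarks = high control carbachol 87 µM, low control DMSO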
OX1R antag-2: antagonists of human orexin 1 receptor (OX1R); Orexin/Hypocretin receptor type 1 (Homo sapiens), O43613; OX1R-expressing cells, FRET antagonist read-out; inhibition, % at 6.6 µM; actives 1.8% (n = 330,000); in the data active = inhibition mostly above about 38%, no sharp cut-off; inactive = mostly below about 40%
CHO parental Ca: ATP-evoked calcium signal inhibitors, parental CHO, primary screen, counter-screen for OX1R antagonist project, cell-based, fluorescence, Fluo-8 calcium dye. actives 0.63% (n = 330,000). inhibition, % at 5.6 µM. parental CHO-K1, ATP-induced calcium, Fluo-8 fluorescence;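 active = inhibition above that plate's mean sample inhibition plus 3 SD, cut at about 26% in these data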
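Test system: parental CHO cells; detection: calcium-sensitive Fluo-8 fluorescence; evaluation: percent inhibition of calcium signal; also added: ATP as calcium-mobilizing challenge; repeats: one well per compound; control set: ATP-challenged DMSO wells low, unchallenged DMSO wells high; compound: single nominal dose of 5.6 µM per compound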
zfTRPN1 agonist: zebrafish TRPN1 channel agonists, primary screen, cell-based, HEK293, calcium fluorescence. transient receptor potential cation channel N1 (TRPN1/NompC), Danio rerio. HEK293 zebrafish TRPN1-YFP, Fluo-8 calcium fluorescence; 100% = response to 87 µM carbachol. activation, % at 3 µM. actives 0.18% (n = 220,000). AID 1424, 2008;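 active = activation above its plate's cutoff, the mean activation of test wells on that plate plus 3 SD, cut at about 19% in these data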
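Material: zebrafish TRPN1-YFP in HEK293 cells. Doses: one dose of 3 µM, 0.3% DMSO. Incubation: dye 1 h 37 °C plus 30 min RT. Measured by: intracellular calcium fluorescence with Fluo-8.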
OX1R Ca confirm: OX1R (HCRTR1) antagonists, confirmation, fluorescence, CHO/OX1R cells, Fluo-8 calcium, orexin A | AID 492963, 2010 | actives 38% (n = 1,100) | shares compounds with OX1R antag-1 | orexin A calcium Fluo-8 fluorescence | inhibition, % at 5 µM; in the data active = inhibition above about 29%
CHO Ca counter: ATP-evoked calcium inhibition in parental CHO, counter-screen for OX1R antagonist project, cell-based, fluorescence, CHO-K1, triplicate; shares compounds with OX1R antag-1; ATP-induced calcium, Fluo-8 fluorescence; inhibition, % at 5.6 µM; actives 9.3% (n = 1,100);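 active = inhibition above a per-plate limit, the mean inhibition of that plate's test compounds plus 3 SD, cut at about 25% in these data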
OX1R HTRF confirm: OX1R (HCRTR1) antagonists, confirmation, cell-based, HTRF; shares compounds with OX1R antag-2; OX1R-expressing cells, HTRF antagonist assay; inhibition, % at 6.6 µM; actives 49% (n = 1,800); in the data active = inhibition above about 55%;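 note: CHO cells expressing OX1R stimulated with orexin A at about EC80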
CHO-K1 HTRF cnt: signal inhibition in parental CHO-K1 cells, counter-screen for OX1R antagonist project, cell-based, HTRF | shares compounds with OX1R antag-2 | HTRF counterscreen | inhibition, % at 6.6 µM | actives 48% (n = 1,800) | AID 493232, 2011; in the data active = inhibition above about 17%
Hits are given with their value; i = inactive; nt = not tested or not shown. A selection: hits, their analogues and other compounds. The true share with any hit is near 2.5%.

SMILES	OX1R antag-1	TRPML3 agonist	OX1R antag-2	CHO parental Ca	zfTRPN1 agonist	OX1R Ca confirm	CHO Ca counter	OX1R HTRF confirm	CHO-K1 HTRF cnt
Oc1ccccc1-c1nc(NCC2CCCO2)c2ccccc2n1 (stereo not given)	63	i	97	i	i	44	i	88	i
Cc1ccc(N2CC(C(=O)OCC(=O)Nc3ccc(F)cc3F)CC2=O)cc1 (stereo not given)	i	nt	i	i	nt	nt	nt	nt	nt
CC(NC(C)c1ccccc1Cl)C(=O)Nc1cccc(S(=O)(=O)N2CCCCC2)c1 (stereo not given)	89	nt	88	i	nt	80	i	89	i
CCCc1cc(CNC(=O)C2CCC(=O)N(Cc3ccccc3F)C2)on1 (stereo not given)	i	nt	i	i	nt	nt	nt	nt	nt
CCN(CC)c1ccc(/C=N/NC(=O)c2ccc(Br)o2)cc1	i	i	91	i	i	55	i	90	i
Cc1cc(C)nc(NN2C(=O)/C(=C/c3ccccc3)SC2=S)n1	i	i	i	i	i	nt	nt	nt	nt
Cc1ccc(C2=CSC3=NCCN23)cc1	i	nt	i	i	nt	nt	nt	nt	nt
O=Cc1ccc(-c2ccccc2C(=O)O)o1	i	i	i	i	i	nt	nt	nt	nt
COc1cccc(C(=O)Nc2ccc(-c3nnc(-c4ccco4)o3)cc2)c1	i	i	77	i	i	34	i	71	20
CCC(=O)N1CCN(c2ccc(Cl)cc2NC(=O)c2ccc([N+](=O)[O-])o2)CC1	i	nt	i	i	nt	nt	nt	nt	nt
CC(=O)Nc1ccc(C(=O)NNC(=O)c2cc([N+](=O)[O-])cc([N+](=O)[O-])c2)cc1	i	i	80	i	i	nt	nt	i	73
CC(C)(O)c1cc2ccc(C#Cc3ccsc3)cc2c(=O)o1	60	nt	71	i	nt	36	i	83	i
COc1cc2nc(/C=C/c3cc(OC)c(OC)c(OC)c3)sc2cc1SC	i	i	79	i	i	nt	nt	84	i
COc1ccc(N(CC(=O)NC(C)c2ccccc2)S(=O)(=O)c2c(C)noc2C)cc1 (stereo not given)	i	nt	67	i	nt	i	i	66	i
Cc1ccc(NC(=O)CCC(=O)N/N=C/c2ccc([N+](=O)[O-])o2)cc1C	i	i	i	i	i	nt	nt	nt	nt
COc1ccc2c(Cl)c(C(=O)N/N=C/c3c(C)[nH]c4ccccc34)sc2c1	41	i	65	i	i	63	i	93	i
CCc1ccc(/C=N\NC(=O)c2ccc(Br)o2)s1	i	i	i	i	i	nt	nt	nt	nt
CC(=C/c1ccccc1)/C=C1/SC(N2CCOCC2)=NC1=O	85	i	108	i	i	80	i	101	i
O=C(Nc1ccccc1Cl)c1ccc([N+](=O)[O-])o1	i	nt	i	i	nt	nt	nt	nt	nt
O=C(N/N=C/c1ccncc1)c1cc2c(ccc3ccccc32)o1	i	i	i	i	i	nt	nt	nt	nt
Cc1ccc(S(=O)(=O)N(C)c2ccc(OC(=O)c3cccs3)cc2)cc1	i	nt	i	i	nt	i	i	nt	nt
CCc1ccc(CN(C)C(=O)C2CCC(=O)N(Cc3ccccn3)C2)cc1 (stereo not given)	i	nt	i	i	nt	nt	nt	nt	nt
CCOc1ccc(NC(=O)Nc2ccc3c(c2)N(C)C(=O)CS3)cc1	i	i	i	i	i	nt	nt	nt	nt
CCn1c(SCC(=O)Nc2cc3oc4ccccc4c3cc2OC)nnc1-c1cccs1	50	i	83	i	i	49	i	89	i
CCn1c(SCC(=O)Nc2nc(-c3ccccc3)cs2)nnc1-c1ccccc1	54	i	62	i	i	i	i	72	i
SMILES	OX1R antag-1	TRPML3 agonist	OX1R antag-2	CHO parental Ca	zfTRPN1 agonist	OX1R Ca confirm	CHO Ca counter	OX1R HTRF confirm	CHO-K1 HTRF cnt
COc1cccc(CN2C(=O)C(C)N(C(=O)c3c(F)cccc3F)c3ccccc32)c1 (stereo not given)	i	nt	i	i	nt	i	i	nt	nt
C[C@H](NC(=O)c1ccccc1Cl)C(=O)Nc1ccccc1F	i	nt	i	i	nt	nt	nt	nt	nt
Cc1ccc(-c2csc(NC(=O)c3ccc(Br)cc3)c2C(=O)O)cc1	i	nt	i	i	nt	nt	nt	nt	nt
Cc1ccc(CCNC(=O)CN(c2ccc(C)cc2)S(=O)(=O)c2c(C)noc2C)cc1	60	nt	80	i	nt	30	i	80	i
COc1ccc(NC(=O)CSc2nc3sc(C)cc3c(=O)n2C)c(OC)c1	43	nt	88	i	nt	31	i	86	i
O=C(CSc1ccc2nnc(CCNC(=O)c3ccccc3)n2n1)Nc1ccc(F)cc1F	i	nt	i	i	nt	nt	nt	nt	nt
CCC(=O)N1c2ccccc2-c2nnc(SC)nc2OC1c1ccc(OC)c(OC)c1 (stereo not given)	i	i	i	i	i	nt	nt	nt	nt
COc1ccc(-n2c(=S)[nH]c3cc(C(=O)Nc4ccc(C)c(F)c4)ccc3c2=O)c(OC)c1	i	nt	i	i	nt	i	i	nt	nt
O=c1oc(CCCO)cc2ccc(C#Cc3ccsc3)cc12	55	nt	42	i	nt	i	i	i	i
COC(c1ccccc1)c1nnc(CCC(=O)N(C)Cc2cccc(-n3cccn3)c2)o1 (stereo not given)	i	i	i	i	i	nt	nt	nt	nt
CCN(CC)S(=O)(=O)c1cc(NC(=O)CSCc2c(C)noc2C)ccc1C	46	nt	74	i	nt	36	i	80	i
Oc1ccccc1/C=N/Nc1nn[nH]n1	i	i	i	i	i	nt	nt	nt	nt
Cc1cc(=O)[nH]c(SCC(=O)Nc2ccc(Br)cc2)c1C#N	42	i	93	i	i	i	i	i	i
N#C/C(=N\Nc1cccc([N+](=O)[O-])c1)C(=O)c1ccc(Br)cc1	42	i	94	i	i	i	50	i	19
Cc1cccc(N=Nc2c(N)n[nH]c2-c2ccc(Cl)cc2)c1	i	i	i	i	i	i	i	nt	nt
N#CC(c1ccccc1)c1cnccn1 (stereo not given)	i	nt	i	i	nt	nt	nt	nt	nt
Cc1cccc(N2CCN(c3ccc4cc(S(=O)(=O)N5CCCCC5)ccc4n3)CC2)c1C	i	nt	i	i	nt	nt	nt	nt	nt
Cc1onc(-c2c(F)cccc2Cl)c1C(=O)NCc1ccc(S(N)(=O)=O)cc1	i	nt	i	i	nt	nt	nt	nt	nt
